We go through 15 molecules from ChEMBL document CHEMBL4270661 (Bioorg Med Chem, 2018).

Activity calls are given as the source filed them. The calls are words filed in the database; no cut-off is given here.

Data set [1] is described as follows: Induction of microtubule depolymerization in rat A10 cells assessed as cellular microtubule loss incubated for 18 hrs by DAPI staining-based indirect immunofluorescence assay. Particulars: A10, 18 h. The class given is cell-based.
Data set [2] deals with MDA-MB-435. The data set is described as follows: Antiproliferative activity against human MDA-MB-435 cells after 48 hrs by sulforhodamine B assay. In kind it is functional, cell-based. The following applies: MDA-MB-435, 48 h. The gist of the method:
(§1)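 SRB assay: cells plated at set densities, left 24 h to attach and grow, then exposed in triplicate wells to a concentration range for 48 h (DMSO vehicle). Cells fixed, protein stained with SRB. Cells kept at 37 °C, 5% CO2.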
A general note: The SRB assay estimates cell density from bound dye.

The target in data set [3] is T1, Tubulin (Homo sapiens) (UniProt P68371+Q9H4B7+P0DPH7+P68366+Q13509+Q71U36+P04350+Q3ZCM7+P07437+P68363+Q9BQE3+Q6PEY2+Q13885+Q9BVA1+Q9BUF5). The data set is described as follows: Inhibition of [3H]-colchicine binding to tubulin (unknown origin) at 5 uM relative to control. The class given is protein-complex assay.
For data set [4], the target named is T1, Tubulin (Homo sapiens). The data set is described as follows: Inhibition of [3H]-colchicine binding to tubulin (unknown origin) at 0.5 uM relative to control. In kind it is protein-complex assay.
Data set [5] deals with HeLa. Put plainly: Antiproliferative activity against human HeLa cells after 48 hrs by sulforhodamine B assay. In kind it is functional, cell-based. The gist of the method: as §1
Data set [6] concerns HeLa. The data set is described as follows: Antiproliferative activity against human HeLa cells expressing wild type beta3 tubulin after 48 hrs by sulforhodamine B assay. In kind it is functional, cell-based. In a few lines: as §1
Data set [7] is described as follows: Resistance index, ratio of IC50 for human HeLa cells expressing wild type beta3 tubulin to IC50 for human HeLa cells. In kind it is functional. In a few lines:
(§2)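 Relative resistance (Rr): IC50 in resistant line divided by IC50 in isogenic parental line, from 48 h SRB assays (HeLa WT βIII vs HeLa; SK-OV-3/MDR-1-6/6 vs SK-OV-3).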

For data set [8], the system named is SK-OV-3. Put plainly: Antiproliferative activity against human SKOV3 cells after 48 hrs by sulforhodamine B assay. The class given is functional, cell-based. Particulars: SK-OV-3, 48 h. The gist of the method: as §1
Data set [9] in a line: Antiproliferative activity against human SKOV3-MDR1-M6/6 cells after 48 hrs by sulforhodamine B assay. Particulars: SKOV3-MDR1-M6/6, 48 h. In kind it is functional. In a few lines:
as §1

Data set [10] is described as follows: Resistance index, ratio of IC50 for human SKOV3-MDR1-M6/6 cells to IC50 for human SKOV3 cells. The class given is functional. The gist of the method:
as §2

Data set [11] deals with MDA-MB-231. The data set is described as follows: Antitumor activity against human MDA-MB-231 cells xenografted in athymic Foxn1nu/Foxn1nu mouse assessed as tumor growth inhibition at 10 mg/kg, ip, administered on day 1,2,3,8,9 and 10. The class given is functional, organism-based. Background: Xenograft models place foreign cells or tissue in a host animal.
Data set [12] has as its system NCI/ADR-RES. Particulars: Homo sapiens, 10 mg/kg.
The test system of data set [13] is MDA-MB-435. Put plainly: Antitumor activity against human MDA-MB-435 cells xenografted in athymic Foxn1nu/Foxn1nu mouse assessed as tumor growth inhibition at 75 mg/kg, ip, administered on day 1,2,3,4 and 9. In kind it is functional, organism-based. In a few lines:
(§3)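 Female athymic nude mice, 6 weeks old, bilateral flank implants of MDA-MB-435 tumor fragments. Grouped at ~200 mm³ (5 mice, 10 tumors per group), randomized. 75 mg/kg ip per dose, stock in ethanol or water diluted in PBS (<5% solvent), vs untreated controls. Caliper volume (width × length × height), tumor mass at trial end (day 15), mean ± SEM.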

In data set [14] the test system is Mus musculus. The data set is described as follows: Toxicity in athymic Foxn1nu/Foxn1nu mouse xenografted with human MDA-MB-435 cells assessed as body weight loss at 75 mg/kg, ip, administered on day 1,2,3,4 and 9. The class given is organism-based. The following applies: in vivo. The gist of the method: (§4)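 Female athymic nude mice bearing bilateral MDA-MB-435 flank tumors, 10 tumors per group, given 75 mg/kg ip (PBS, <5% solvent). Individual body weights tracked through the trial as percent change, mean ± SEM, vs untreated controls.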

Data set [15] concerns Mus musculus. Put plainly: Toxicity in athymic Foxn1nu/Foxn1nu mouse xenografted with human MDA-MB-435 cells assessed as occurence of neurological side effects at 75 mg/kg, ip, administered on day 1,2,3,4 and 9. In kind it is organism-based. Particulars: in vivo.
The subject of data set [16] is MDA-MB-435. The data set is described as follows: Antitumor activity against human MDA-MB-435 cells xenografted in athymic Foxn1nu/Foxn1nu mouse assessed as tumor growth inhibition at 75 mg/kg, ip, administered on day 1,2,3,4,7,9 and 11. In kind it is functional, organism-based. The gist of the method:
as §3

Data set [17] has as its system Mus musculus. The data set is described as follows: Toxicity in athymic Foxn1nu/Foxn1nu mouse xenografted with human MDA-MB-435 cells assessed as body weight loss at 75 mg/kg, ip, administered on day 1,2,3,4,7,9 and 11. The class given is organism-based. Particulars: in vivo. The gist of the method:
as §4

Data set [18] concerns Mus musculus. Put plainly: Toxicity in athymic Foxn1nu/Foxn1nu mouse xenografted with human MDA-MB-435 cells assessed as occurence of neurological side effects at 75 mg/kg, ip, administered on day 1,2,3,4,7,9 and 11. The class given is organism-based. Particulars: in vivo.
The test system of data set [19] is MDA-MB-231. Put plainly: Antitumor activity against human MDA-MB-231 cells xenografted in athymic Foxn1nu/Foxn1nu mouse assessed as tumor growth inhibition at 75 mg/kg, ip, administered on day 1,2,3,8,9 and 10. In kind it is functional, organism-based.
The subject of data set [20] is NCI/ADR-RES. The data set is described as follows: Antitumor activity against p-gp expressing human NCI/ADR-RES cells xenografted in athymic Foxn1nu/Foxn1nu mouse assessed as tumor growth inhibition at 75 mg/kg, ip administered on day 1,3 and 5 measured on day 9. In kind it is functional, organism-based. The gist of the method: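 Female athymic nude mice, bilateral flank NCI/ADR-RES (Pgp-expressing) tumor transplants, 8-9 tumors per group. […] Caliper tumor volume, mean ± SEM, compared on day 9 when the trial was stopped.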

Broadly, the EC50 is the concentration giving half of the maximal effect. In general, IC50 refers to the concentration at which inhibition is half-maximal. In general, inhibition refers to the relative decrease from the control value, in per cent. High values mean a strong effect, low ones a weak effect. As to `COc1ccc2c(c1)CCCN2c1nc(C)nc2ccn(C)c12.Cl`, the EC50 in data set [1] was 0.039 µM. In addition, the IC50 came out at 0.021 µM in data set [2]; 0.027 µM in data set [5]; 0.033 µM in data set [6]; 0.03 µM in data set [8]; 0.0315 µM in data set [9]. The inhibition in data set [3] came to 98%; in [4], 72%. Moreover, the “Ratio IC50” value in data set [7] is recorded as 1.2; in data set [10] it was 1.1.

With `COc1ccc2c(c1)CCCN2c1nc(C)nc2cc[nH]c12`, in data set [1], the EC50 was 0.23 µM. This molecule also showed an inhibition in data set [3] of 70%.

`COc1ccc(Nc2nc(C)nc3cc[nH]c23)c(OC)c1`: in [1], the EC50 was > 10 µM. This molecule came in with an inhibition in data set [3] of 0%.

For the molecule `COc1ccc(Nc2nc(C)nc3ccn(C)c23)c(OC)c1`, in data set [1], the EC50 is > 10 µM. Further, in data set [3], the inhibition stood at 14%.

Turning to `COc1ccc(Nc2nc(C)nc3cc[nH]c23)cc1`, the EC50 in [1] was > 10 µM. Also, the inhibition in [3] amounted to 5.8%.

`CC(=O)O[C@H]1C(=O)[C@@]2(C)[C@H]([C@H](OC(=O)c3ccccc3)[C@]3(O)C[C@H](OC(=O)[C@H](O)[C@@H](NC(=O)c4ccccc4)c4ccccc4)C(C)=C1C3(C)C)[C@]1(OC(C)=O)CO[C@@H]1C[C@@H]2O` [PACLITAXEL]: the IC50 in data set [8] turned out to be 0.005 µM. Also, the TGI result in data set [11] was “Active”. Besides, the TGI entry in [12] is “inactive”.

On to `CCCCn1ccc2nc(C)nc(N(C)c3ccc(OC)cc3)c21.Cl`, for which the EC50 in [1] amounted to 0.032 µM. Also, the IC50 worked out at 0.027 µM in data set [2]; 0.014 µM in data set [5]; 0.01 µM in data set [6]; 0.013 µM in [8]; 0.015 µM in data set [9]. Further, the figures for the inhibition in data set [3] and in data set [4] were 96% and 82%, respectively. The entries for the “Ratio IC50” value in [7] and in data set [10] were 0.7 and 1.2, respectively.

As for `CCn1ccc2nc(C)nc(N(C)c3ccc(OC)cc3)c21`, the EC50 in [1] amounted to 0.028 µM. The IC50 in data set [2] is 0.0108 µM; in data set [5], 0.017 µM; in data set [6], 0.014 µM; in [8], 0.017 µM; in data set [9] it was 0.0193 µM. Besides, the inhibition in data set [3] was 96%; in data set [4] it was 79%. Besides, the “Ratio IC50” value in data set [7] turned out to be 0.8; in data set [10], 1.1.

On to `COc1ccc(/C=C\c2cc(OC)c(OC)c(OC)c2)cc1O` [COMBRETASTATIN A4], for which, in data set [1], the EC50 was 0.0098 µM. The molecule also displayed an IC50 in data set [9] of 0.007 µM.

As to `COc1ccc(N(C)c2nc(C)nc3ccn(C(C)C)c23)cc1.Cl`, in data set [1], the EC50 was determined as 0.042 µM. Also, the IC50 was 0.021 µM in data set [2]; 0.032 µM in data set [5]; 0.02 µM in data set [6]; 0.031 µM in data set [8]; 0.058 µM in [9]. The inhibition in data set [3] was found to be 92%; in data set [4], 60%. The “Ratio IC50” value in data set [7] stood at 0.6; in [10] it was 1.9.

With `COc1ccc(N(C)c2nc(C)nc3ccn(C)c23)cc1.Cl`, the EC50 in data set [1] came out at 0.0074 µM. Besides, the IC50 was determined as 0.0043 µM in data set [2]; 0.005 µM in data set [5]; 0.0043 µM in data set [6]; 0.0052 µM in data set [8]; 0.006 µM in data set [9]. The inhibition came out at 99% in data set [3] and 79% in data set [4]. The “Ratio IC50” value in data set [7] was 0.9; in [10], 1.2. Besides, the TGI result in data set [13] is “Active”. In addition, the Activity entry is “Non-Toxic” in data set [14] and “Toxic” in data set [15].

On to `COc1ccc(N(C)c2nc(C)nc3cc[nH]c23)cc1`, for which, in data set [1], the EC50 came out at 1.2 µM. In data set [3], this molecule displayed an inhibition of 60%.

In the case of `CCCn1ccc2nc(C)nc(N(C)c3ccc(OC)cc3)c21.Cl`, the EC50 in data set [1] came to 0.02 µM. Also, the IC50 in data set [2] worked out at 0.009 µM; in data set [5] it was 0.0059 µM; in data set [6], 0.0051 µM; in [8], 0.005 µM; in data set [9], 0.007 µM. Besides, the inhibition in data set [3] came to 97%; in data set [4], 86%. The “Ratio IC50” value in data set [7] came out at 0.9; in [10], 1.4. Besides, the TGI result in data set [16], in data set [19] and in data set [20] was “Active” throughout. Also, the Activity entry in data set [17] and in data set [18] was “Non-Toxic” each time.

`COc1ccc(Nc2nc(C)nc3ccn(C)c23)cc1`: the EC50 in data set [1] was > 10 µM. Besides, in data set [3], the inhibition amounted to 4.2%.

As for `COc1ccc(N(C)c2nc(C)nc3ccn(CC(C)C)c23)cc1.Cl`, the EC50 in [1] came out at 0.055 µM. The IC50 is 0.039 µM in data set [2]; 0.026 µM in data set [5]; 0.023 µM in data set [6]; 0.026 µM in data set [8]; 0.025 µM in [9]. Also, the inhibition was 95% in [3] and 67% in [4]. Further, the figures for the “Ratio IC50” value in data set [7] and in data set [10] were 0.9 and 1, respectively.
